Reference: ChEMBL document CHEMBL4477254, “Synthesis and biological evaluation of some novel triazole hybrids of curcumin mimics and their selective anticancer activity against breast and prostate cancer cell lines” (Bioorg Med Chem Lett, 2016)
In brackets after ≈: the same amount, converted by molar mass. Activity calls are given as the source filed them. No cut-off for these calls is given here.

Legend:
DU-145 [1] = experiment: Cytotoxicity against human DU145 cells assessed as decrease in cell viability after 24 hrs by MTT assay; assay type: functional, cell-based; settings: DU-145, 24 h
Summary of the method: (§1)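 Cell viability by MTT after 24 h compound exposure; curcumin as standard. IC50 in µM from three independent experiments, expressed as mean ± SE.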

[2] = Protein binding in rat plasma at 8 ug/ml after 15 mins by UPLC based charcoal adsorption method; assay type: ADME, cell-free; settings: read-out: PPB (converted)
PC-3 [3] = experiment: Potency index, ratio of curcumin IC50 to compound IC50 in human PC3 cells; assay type: functional
Summary of the method: (§2)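 IC50 came from an MTT viability assay after 24 h compound exposure, with curcumin run as the standard. Values are mean ± SE of three independent experiments. The index is the curcumin IC50 divided by the compound IC50 in the same cell line.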

[4] = Stability in rat plasma assessed as compound remaining after 2 hrs at 37 degC by UPLC analysis; assay type: ADME, cell-free; settings: read-out: Stability
Summary of the method: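 Compound was incubated in plasma, and the percentage remaining intact was calculated at time points up to 2 h.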

PC-3 [5] = experiment: Induction of morphological changes in human PC3 cells at 2.4 to 8.8 uM after 24 hrs by phase contrast microscopy; assay type: functional, cell-based
Summary of the method: (§3)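 Cells were exposed to a range of concentrations for 24 h. Cell number and morphology, including detachment from the surface, were assessed by phase-contrast microscopy at 10X magnification.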

[6] = Half life in liver microsomes (unknown origin) at 8 ug/ml in presence of NADPH by UPLC analysis; assay type: ADME, Microsome
PC-3 [7] = experiment: Induction of apoptosis in human PC3 cells assessed as viable cells at 4.8 uM after 24 hrs by annexin V-FITC/propidium iodide staining based flow cytometry (reference value: 92.24%); assay type: functional; settings: PC-3, 24 h, read-out: Activity
Summary of the method: (§4)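 MCF-7 cells exposed to 3, 6 or 9 μM and PC-3 cells to 4.8 or 8.8 μM for 24 h, then harvested and dual-stained with Annexin V-FITC/PI and read by flow cytometry. Gates: live AnnexinV⁻/PI⁻, early apoptotic AnnexinV⁺/PI⁻, necrotic AnnexinV⁻/PI⁺.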

DU-145 [8] = experiment: Potency index, ratio of curcumin IC50 to compound IC50 in human DU145 cells; assay type: functional; summary of the method: as §2
MDA-MB-231 [9] = experiment: Potency index, ratio of curcumin IC50 to compound IC50 in human MDA-MB-231 cells; assay type: functional; summary of the method: as §2
PC-3 [10] = experiment: Induction of apoptosis in human PC3 cells assessed as early apoptotic cells at 4.8 uM after 24 hrs by annexin V-FITC/propidium iodide staining based flow cytometry (reference value: 4.44%); assay type: functional; summary of the method: as §4
[11] = biological target: Serine/threonine-protein kinase AKT (Homo sapiens) (UniProt P31751+Q9Y243+P31749); experiment: Inhibition of Akt phosphorylation at […] in human PC3 cells at 8.8 uM after 24 hrs by Western blot analysis; assay type: cell-based
Chain of Serine/threonine-protein kinase AKT (Homo sapiens) (P31749 whole entry, looked up): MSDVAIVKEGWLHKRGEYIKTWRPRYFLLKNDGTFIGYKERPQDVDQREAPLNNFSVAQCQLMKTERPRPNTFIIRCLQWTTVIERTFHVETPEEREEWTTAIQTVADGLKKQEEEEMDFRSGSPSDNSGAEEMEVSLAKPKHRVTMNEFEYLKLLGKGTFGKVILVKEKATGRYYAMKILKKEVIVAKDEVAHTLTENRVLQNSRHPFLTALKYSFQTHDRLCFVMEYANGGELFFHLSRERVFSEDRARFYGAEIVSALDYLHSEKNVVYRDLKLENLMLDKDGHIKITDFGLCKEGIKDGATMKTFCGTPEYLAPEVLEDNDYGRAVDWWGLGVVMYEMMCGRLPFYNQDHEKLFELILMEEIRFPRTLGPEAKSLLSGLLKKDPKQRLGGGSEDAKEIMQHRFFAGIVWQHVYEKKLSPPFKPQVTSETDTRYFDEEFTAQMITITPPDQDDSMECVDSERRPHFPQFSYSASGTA
Chain of Serine/threonine-protein kinase AKT (Homo sapiens) (P31751 whole entry, looked up): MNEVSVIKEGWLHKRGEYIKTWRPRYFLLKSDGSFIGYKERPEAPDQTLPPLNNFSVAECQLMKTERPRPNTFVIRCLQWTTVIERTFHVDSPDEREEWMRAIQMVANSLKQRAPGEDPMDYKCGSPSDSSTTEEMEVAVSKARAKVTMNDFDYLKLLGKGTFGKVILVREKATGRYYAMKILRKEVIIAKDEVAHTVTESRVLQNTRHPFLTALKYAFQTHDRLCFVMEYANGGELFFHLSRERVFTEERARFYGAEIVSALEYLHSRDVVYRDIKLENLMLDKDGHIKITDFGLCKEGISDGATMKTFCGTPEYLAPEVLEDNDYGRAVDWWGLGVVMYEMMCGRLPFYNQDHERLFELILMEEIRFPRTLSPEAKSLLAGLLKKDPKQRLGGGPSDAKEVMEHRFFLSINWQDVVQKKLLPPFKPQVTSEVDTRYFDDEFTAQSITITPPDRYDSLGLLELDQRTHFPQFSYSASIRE
Chain of Serine/threonine-protein kinase AKT (Homo sapiens) (Q9Y243 whole entry, looked up): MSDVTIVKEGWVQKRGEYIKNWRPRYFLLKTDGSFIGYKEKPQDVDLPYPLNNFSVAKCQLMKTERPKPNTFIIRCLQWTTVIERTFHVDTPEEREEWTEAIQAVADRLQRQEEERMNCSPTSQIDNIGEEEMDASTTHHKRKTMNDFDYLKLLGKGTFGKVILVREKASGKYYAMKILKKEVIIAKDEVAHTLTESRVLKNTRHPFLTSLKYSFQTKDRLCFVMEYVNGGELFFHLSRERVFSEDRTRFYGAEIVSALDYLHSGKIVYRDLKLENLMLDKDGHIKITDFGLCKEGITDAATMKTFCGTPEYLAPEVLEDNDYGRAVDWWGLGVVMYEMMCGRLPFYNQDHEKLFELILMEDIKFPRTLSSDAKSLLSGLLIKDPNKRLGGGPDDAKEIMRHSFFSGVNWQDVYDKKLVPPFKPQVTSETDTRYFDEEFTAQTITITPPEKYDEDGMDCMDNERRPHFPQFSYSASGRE
Summary of the method: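 Protein expression was analysed by Western blotting of cells harvested after 24 h compound treatment.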

PC-3 [12] = experiment: Cell cycle arrest in human PC3 cells assessed as accumulation at G2/M phase at 8.8 uM after 24 hrs by propidium iodide staining based flow cytometry (reference value: 2.25%); assay type: functional
Summary of the method: (§5)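 Cells treated 24 h with test compound, MCF-7 at various concentrations and PC-3 at various concentrations; cells harvested, stained with propidium iodide and acquired by flow cytometry for cell cycle phase distribution.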

[13] = Stability of the compound in simulated gastric fluid assessed as compound remaining after 1 hr at 37 degC by UPLC analysis; assay type: ADME; settings: read-out: Stability
PC-3 [14] = experiment: Decrease in Bcl-2 expression in human PC3 cells at 4.8 to 8.8 uM after 24 hrs by Western blot analysis; assay type: functional, cell-based
Summary of the method: (§6)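 MCF-7 or PC-3 cells treated with compound for 24 h, harvested; PCNA, Bax and Bcl-2 protein expression checked by Western blotting.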

MCF7 [15] = experiment: Cytotoxicity against human MCF7 cells assessed as decrease in cell viability after 24 hrs by MTT assay; assay type: functional, cell-based; settings: MCF7, 24 h; summary of the method: as §1
PC-3 [16] = experiment: Induction of mitochondrial membrane depolarization in human PC3 cells at 4.8 uM after 24 hrs by JC-1 staining based flow cytometry (reference value: 4.51%); assay type: functional
4T1 [17] = experiment: Cytotoxicity against mouse 4T1 cells assessed as decrease in cell viability after 24 hrs by MTT assay; assay type: functional, cell-based; settings: 4T1, 24 h; summary of the method: as §1
[18] = Solubility of the compound in distilled water after 24 hrs by HPLC based shake flask method; assay type: physicochemical
PC-3 [19] = experiment: Decrease in PCNA levels in human PC3 cells at 4.8 to 8.8 uM after 24 hrs by Western blot analysis; assay type: functional, cell-based; summary of the method: as §6
MDA-MB-231 [20] = experiment: Cytotoxicity against human MDA-MB-231 cells assessed as decrease in cell viability after 24 hrs by MTT assay; assay type: functional, cell-based; settings: MDA-MB-231, 24 h; summary of the method: as §1
PC-3 [21] = experiment: Cytotoxicity against human PC3 cells assessed as decrease in cell viability after 24 hrs by MTT assay; assay type: functional, cell-based; settings: PC-3, 24 h; summary of the method: as §1
[22] = Stability of the compound in simulated intestinal fluid assessed as compound remaining after 2 hrs at 37 degC by UPLC analysis; assay type: ADME; settings: read-out: Stability
HEK293 = experiment: Cytotoxicity against human HEK293 cells assessed as decrease in cell viability after 24 hrs by MTT assay; assay type: cell-based; settings: HEK293, 24 h; summary of the method: as §1
PC-3 [23] = experiment: Cell cycle arrest in human PC3 cells assessed as accumulation at G0/G1 phase at 4.8 uM after 24 hrs by propidium iodide staining based flow cytometry (reference value: 72.73%); assay type: functional; summary of the method: as §5
4T1 [24] = experiment: Potency index, ratio of curcumin IC50 to compound IC50 in mouse 4T1 cells; assay type: functional; summary of the method: as §2
PC-3 [25] = experiment: Cell cycle arrest in human PC3 cells assessed as accumulation at G0/G1 phase at 8.8 uM after 24 hrs by propidium iodide staining based flow cytometry (reference value: 72.73%); assay type: functional; summary of the method: as §5
PC-3 [26] = experiment: Cell cycle arrest in human PC3 cells assessed as accumulation at S phase at 8.8 uM after 24 hrs by propidium iodide staining based flow cytometry (reference value: 25.01%); assay type: functional; summary of the method: as §5
MCF7 [27] = experiment: Cell cycle arrest in human MCF7 cells assessed as accumulation at G2/M phase at 9 uM after 24 hrs by propidium iodide staining based flow cytometry (reference value: 20.30%); assay type: functional; summary of the method: as §5
MCF7 [28] = experiment: Induction of morphological changes in human MCF7 cells assessed as cell detachment at >6 uM after 24 hrs by phase contrast microscopy; assay type: functional, cell-based; summary of the method: as §3
[29] = Intrinsic hepatic clearance in liver microsomes (unknown origin) assessed per mg of protein at 5 ug/ml in presence of NADPH by UPLC analysis; assay type: ADME, Microsome; settings: read-out: CLH (converted)
MCF7 [30] = experiment: Cell cycle arrest in human MCF7 cells assessed as accumulation at S phase at 3 uM after 24 hrs by propidium iodide staining based flow cytometry (reference value: 34.03%); assay type: functional; summary of the method: as §5
[31] = Drug metabolism in liver microsomes (unknown origin) assessed as compound remaining at 5 ug/ml after 5 mins in presence of NADPH by UPLC analysis; assay type: ADME, Microsome; settings: read-out: Drug metabolism
Summary of the method: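 Microsomal metabolic stability; percentage of compound remaining intact measured after 5 min incubation in presence of microsomes.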

MCF7 [32] = experiment: Induction of apoptosis in human MCF7 cells assessed as necrotic cells at 3 uM after 24 hrs by annexin V-FITC/propidium iodide staining based flow cytometry (reference value: 4.76%); assay type: functional
Summary of the method: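 Apoptosis by Annexin V-FITC/PI dual staining: MCF-7 cells treated 24 h at 3, 6 and 9 µM, then harvested, stained and acquired by flow cytometry; early apoptotic = AnnexinV+/PI−, live = AnnexinV−/PI−, necrotic = AnnexinV−/PI+.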

Row | fraction unbound at 0.25 h, 8 ug/ml [2] | remaining at 2 h [4] [%] | remaining at 1 h [13] [%] | solubility thermodynamic at 24 h [18] [µg/mL] | remaining at 2 h [22] [%] | SMILES | IC50 (DU-145 [1]) [µM] | Ratio IC50 (PC-3 [3]) | Ratio IC50 (DU-145 [8]) | Ratio IC50 (MDA-MB-231 [9]) | IC50 (MCF7 [15]) [µM] | IC50 (4T1 [17]) [µM] | IC50 (MDA-MB-231 [20]) [µM] | IC50 (PC-3 [21]) [µM] | IC50 (HEK293) [µM] | Ratio IC50 (4T1 [24]) | other results
1 | 0.0301 | 90 | 92 | 1.12 (≈ 2.27 µM) | 30 | Cc1ccc(/C=C2\CN(Cc3cn(Cc4ccccc4F)nn3)C/C(=C\c3ccc(C)cc3)C2=O)cc1 | 9.5 | <=5.7 | ≤ 9.5 | <=8.3 | 28.7 | 18 | 10 | 8.8 | > 100 | <=9.3 | Activity (PC-3 [5]): Active; half-life at 8 ug/ml [6]: 15.9 min; viability at 4.8 µM (PC-3 [7]): 85.3%; Activity (PC-3 [10]): 13.02%; inhibition [11]: 100%; Activity (PC-3 [12]): 8.9%; Activity (PC-3 [14]): Active; Activity (PC-3 [16]): 29.85%; Activity (PC-3 [19]): Active; Activity (PC-3 [23]): 70.62%; Activity (PC-3 [25]): 67.5%; Activity (PC-3 [26]): 23.61%
2 | 0.188 | 96 | 85 | 2.08 (≈ 4.16 µM) | 65 | O=C1/C(=C/c2ccccc2F)CN(Cc2cn(Cc3ccc(F)cc3)nn2)C/C1=C\c1ccccc1F | 8.7 | <=5.7 | ≤ 9.5 | <=8.3 | 6 | 6.4 | 10 | 19.4 | 46 | <=9.3 | Activity (MCF7 [27]): 35.11%; Activity (MCF7 [28]): Active; CLint scaled at 5 ug/ml [29]: 317 L/h/kg; Activity (MCF7 [30]): 36.03%; remaining at 5 min, 5 ug/ml [31]: 46%; Activity (MCF7 [32]): 6.18%
